Test results as given in ChEMBL document CHEMBL3745658, “An Orally Bioavailable, Indole-3-glyoxylamide Based Series of Tubulin Polymerization Inhibitors Showing Tumor Growth Inhibition in a Mouse Xenograft Model of Head and Neck Cancer” (J Med Chem, 2015).
pEC50: −log10 of the molar value. Values after ≈ are worked out from the molar mass of the structure shown. Active and inactive are the calls of the source. The calls are words filed in the database; no cut-off is given here.

Tests used:
Tubulin (Sus scrofa) [1] = biological target: T1, Tubulin (Sus scrofa) (UniProt P02554+P02550); assay: (§1) Displacement of [3H]-colchicine from biotinylated porcine tubulin after 2 hrs by competitive binding assay; assay type: protein assay
Procedure, shortened: (§2)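 Biotinylated porcine tubulin (750 ng/well) with 0.1 μM [3H]-colchicine and test compound in G-PEM with 1 mM GTP, 3% DMSO, duplicate wells, 2 h at 37 °C. Streptavidin SPA beads then added for 45 min at 37 °C. Nonspecific binding taken with 1000-fold unlabeled excess. IC50 from seven-point semilog curves, four-parameter fit.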

Tubulin (Sus scrofa) [2] = biological target: T1, Tubulin (Sus scrofa); assay: Displacement of [3H]-vinblastine from biotinylated porcine tubulin after 15 mins by competitive binding assay; assay type: protein assay
Procedure, shortened: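 Biotinylated porcine tubulin, 0.2 μM [3H]-vinblastine, SPA beads and test compound combined together in G-PEM with 1 mM GTP, 3% DMSO, duplicate wells, 15 min at rt before counting. Nonspecific binding taken with 1000-fold unlabeled excess. IC50 from seven-point semilog curves, four-parameter fit.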

Tubulin (Sus scrofa) [3] = biological target: T1, Tubulin (Sus scrofa); assay: Displacement of [3H]-paclitaxel from biotinylated porcine tubulin after 25 mins by competitive binding assay; assay type: protein assay
Procedure, shortened: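 Biotinylated porcine tubulin precoupled to SPA beads for 30 min at 4 °C, then 0.05 μM [3H]-paclitaxel and test compound added in G-PEM with 1 mM GTP, 3% DMSO, duplicate wells, 25 min at rt. Nonspecific binding taken with 1000-fold unlabeled excess. IC50 from seven-point semilog curves, four-parameter fit.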

SH-SY5Y = assay: Cytotoxicity against human SH-SY5Y cells assessed as reduction in cell viability after 72 hrs by MTT assay; assay type: functional, cell-based
Procedure, shortened: (§3)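 Cells plated at an appropriate density and left 24 h to attach, then dosed in triplicate with compound diluted from 10 mM DMSO stocks into full growth medium (added at 2× final concentration). After 72 h, cells PBS-washed and given MTT (0.5 mg/mL in PBS) for 45−60 min. Formazan dissolved in 0.1 M HCl/2-propanol, A570 read (650 nm reference). Viability normalised to DMSO control; LC50 by nonlinear regression.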

FaDu [4] = assay: Cytotoxicity against human FADU multicellular tumor spheroid assessed as dispersion of cells from the spheroid at 0.25 uM incubated for 2 to 7 days by light microscopy; assay type: functional, cell-based
Procedure, shortened: (§4)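 Monocultured FaDu spheroids dosed over a concentration range and imaged at 0, 2, 4 and 7 days post-dosing. Volume followed over time, fragmentation scored at the 7-day end point, and EC50 for disruption derived from 7-day dose–response plots. Two independent experiments, mean ± SEM.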

SK-MEL-28 = assay: Cytotoxicity against human SK-MEL-28 cells assessed as reduction in cell viability after 72 hrs by MTT assay; assay type: functional, cell-based; procedure, shortened: as §3
Tubulin [5] = biological target: T2, Tubulin (Sus scrofa, UniProt P02554+P02550); assay: as §1; assay type: protein assay; procedure, shortened: as §2
[6] = Efflux ratio of apparent permeability from basolateral to apical side over apical to basolateral side in human Caco2 cells; settings: Caco-2
FaDu [7] = assay: Cytotoxicity against human FADU cells assessed as reduction in cell viability after 72 hrs by MTT assay; assay type: functional; settings: read-out: LC50 (the source's name)
FaDu [8] = assay: Induction of microtubule disruption in human FADU cells at 50 nM after 24 hrs by immunofluorescence staining method; assay type: functional, cell-based
SCC-4 = assay: Cytotoxicity against human SCC4 cells assessed as reduction in cell viability after 72 hrs by MTT assay; assay type: functional, cell-based; procedure, shortened: as §3
Tubulin [9] = biological target: T2, Tubulin; assay: Inhibition of porcine brain tubulin polymerization assessed as reduction in GTP-induced microtubule assembly after 60 mins by OD340 method
MES-SA = assay: Cytotoxicity against human MES-SA cells assessed as reduction in cell viability after 72 hrs by MTT assay; assay type: functional, cell-based; procedure, shortened: as §3
[10] = Solubility in 2% DMSO containing 50 mM potassium phosphate buffer solution pH 7.4 at 10 uM by dynamic light scattering method; settings: pH 7.4, 10 µM
[11] = Apparent permeability from apical to basolateral side in human Caco2 cells at 10 uM at pH 7.4 after 60 mins by mass spectrometry; settings: Caco-2, pH 7.4
[12] = Solubility in 2% DMSO containing 50 mM potassium phosphate buffer solution at pH 7.4 by dynamic light scattering method; settings: 50 mM potassium phosphate buffer with 2% DMSO
[13] = Metabolic stability in CD-1 mouse liver microsomes assessed as half life at 1 uM preincubated for 5 mins before addition of NADPH by LC-MS/MS method; assay type: ADME
FaDu [14] = assay: Ratio of EC50 for human FADU multicellular tumor spheroid to LC50 for human FADU cells; assay type: functional
Procedure, shortened: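 FaDu spheroids were dosed over a range of concentrations, and spheroid volume was measured at the 7-day endpoint. EC50 for disruption came from dose–response plots, combining two independent experiments. This was compared with the 72 h monolayer MTT LC50 (triplicate wells, nonlinear regression, viability relative to DMSO).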

FaDu [15] = assay: Cytotoxicity against human FADU multicellular tumor spheroid assessed as effect on normal spheroid growth at 0.25 uM incubated for 2 to 3 days by light microscopy; assay type: cell-based; procedure, shortened: as §4
FaDu [16] = assay: Cytotoxicity against human FADU multicellular tumor spheroid assessed as induction of spheroid disruption incubated for 7 days by light microscopy; assay type: functional, cell-based; settings: 168 h; procedure, shortened: as §4
FaDu [17] = assay: Induction of mitotic spindle defects in human FADU cells at 15 nM after 24 hrs by immunofluorescence staining method; assay type: functional, cell-based
[18] = Aqueous solubility of the compound by UV-HPLC
MES-SA/Dx5 = assay: Cytotoxicity against multidrug resistant human MES-SA/Dx5 cells assessed as reduction in cell viability after 72 hrs by MTT assay; assay type: functional, cell-based; procedure, shortened: as §3
Tubulin (Sus scrofa) [19] = biological target: T1, Tubulin (Sus scrofa); assay: Potency index, ratio of vincristine IC50 to docetaxel IC50 for displacement of [3H]-paclitaxel from biotinylated porcine tubulin; assay type: protein assay

**Q.** With COc1cc([C@@H]2c3cc4c(cc3[C@H](O)[C@H]3COC(=O)[C@H]23)OCO4)cc(OC)c1OC as the molecule, how does the Activity (Tubulin (Sus scrofa) [1]) read?
**A.** Active

**Q.** What does the source list for CC(=O)O[C@@]12CO[C@@H]1C[C@H](O)[C@@]1(C)C(=O)[C@H](O)C3=C(C)[C@@H](OC(=O)[C@H](O)[C@@H](NC(=O)OC(C)(C)C)c4ccccc4)C[C@@](O)([C@@H](OC(=O)c4ccccc4)[C@H]21)C3(C)C?
**A.** Activity (Tubulin (Sus scrofa) [1]): inactive; Activity (Tubulin (Sus scrofa) [2]): Active; Activity (Tubulin (Sus scrofa) [3]): Active

**Q.** Which results are given for COCC(C)n1cc(C(=O)C(=O)Nc2ccc(OC)nc2)c2ccccc21 (stereo unspecified)?
**A.** Activity (SH-SY5Y): Active; Activity (FaDu [4]): Active; Activity (SK-MEL-28): Active; IC50 (Tubulin [5]): 160 nM; efflux ratio [6]: 1.1; CC50 (FaDu [7]): 12 nM; Activity (FaDu [8]): Active; Activity (SCC-4): Active; IC50 (Tubulin [9]): 3900 nM; Activity (MES-SA): Active; solubility [10]: soluble; Activity (Tubulin (Sus scrofa) [2]): inactive; Papp A→B at 1 h, 10 µM [11]: 33.6 ×10⁻⁶ cm/s; Activity (Tubulin (Sus scrofa) [3]): inactive; solubility kinetic [12]: 40 µM (≈ 14.7 µg/mL); half-life at 1 µM [13]: 16 min; Ratio (FaDu [14]): 3; Activity (FaDu [15]): Non-toxic; pEC50 (FaDu [16]): 7.41; Activity (FaDu [17]): Active; solubility [18]: 10 µM (≈ 3.67 µg/mL); Activity (MES-SA/Dx5): Active

**Q.** With COc1ccc(NC(=O)C(=O)c2cn(C(C)C)c3ccccc23)cn1 as the molecule, how does the IC50 (Tubulin [5]) read?
**A.** 1600 nM

**Q.** And the efflux ratio [6]?
**A.** 1.4

**Q.** And the CC50 (FaDu [7])?
**A.** 85 nM

**Q.** And the IC50 (Tubulin [9])?
**A.** 14900 nM

**Q.** What about the solubility [10] of the same molecule?
**A.** soluble

**Q.** And the Activity (Tubulin (Sus scrofa) [2])?
**A.** Active

**Q.** What about the Papp A→B at 1 h, 10 µM [11] of the same molecule?
**A.** 19.8 ×10⁻⁶ cm/s

**Q.** What about the Activity (Tubulin (Sus scrofa) [3]) of the same molecule?
**A.** inactive

**Q.** What about the solubility kinetic [12] of the same molecule?
**A.** 20 µM (≈ 6.75 µg/mL)

**Q.** And the half-life at 1 µM [13]?
**A.** 5 min

**Q.** What about the solubility [18] of the same molecule?
**A.** 10 µM (≈ 3.37 µg/mL)

**Q.** With CC[C@]1(O)C[C@H]2CN(CCc3c([nH]c4ccccc34)[C@@](C(=O)OC)(c3cc4c(cc3OC)N(C=O)[C@H]3[C@@](O)(C(=O)OC)[C@H](OC(C)=O)[C@]5(CC)C=CCN6CC[C@]43[C@@H]65)C2)C1 as the molecule, how does the Activity (Tubulin (Sus scrofa) [1]) read?
**A.** inactive

**Q.** And the Ratio IC50 (Tubulin (Sus scrofa) [19])?
**A.** 2

**Q.** What about the Activity (Tubulin (Sus scrofa) [2]) of the same molecule?
**A.** Active

**Q.** And the Activity (Tubulin (Sus scrofa) [3])?
**A.** Active
